# MEKK2mut PB1 HTS = signal of MEK5 binding to mutant human MEKK2 PB1 domain. bead flow cytometry, Alexa488-MEK5 binding to MEKK2 mutant. 0.35% of 290,000 active. percent response, % at 10 µM; in the data active = percent response above about 24%, passing the limit was not always enough
# ABCB1 block = human ABCB1 inhibition, ABCG2 as counter-screen | inhibition, % at 6.6 µM | CCRF-Adr cells, JC-1 efflux, flow cytometry | P08183 | 0.067% of 190,000 active; in the data active = inhibition above about 40%;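 note: 0% = vehicle and 100% = reference inhibitor; higher value means more JC-1 retained so stronger ABCB1 efflux block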
# MEKK3 PB1 HTS = MEKK3-MEK5 PB1 interaction, increase or decrease | bead-based flow cytometry, Alexa488-MEK5 binding to MEKK3; actives lie on both sides; 0 = blocked by unlabeled MEK5, 100 = vehicle | binding response (% of control), % at 10 µM | 1.4% of 290,000 active | AID 1529;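 active = binding response more than 3 SD above or below the average of its plate-row segment, actives on both sides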;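 note: Alexa488 bead fluorescence after subtracting the streptavidin-only scavenger bead signal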
# Efflux pump mplx = antifungal efflux pump inhibition, Nile Red retention; S. cerevisiae Candida pump triplex; inhibition, % at 10 µM; 0.44% of 330,000 active;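 active = plate passing quality check with inhibition over a set limit, or well fluorescence over plate mean plus 4 SD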;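 note: Nile Red retained in pooled yeast measured as flow cytometry median fluorescence; 0% = buffer negative control and 100% = Enniatin B positive control; higher means more Nile Red kept so more efflux inhibition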
# MEKK2wt PB1 HTS = raises or lowers MEK5 binding to wildtype human MEKK2 PB1 domain; Q9Y2U5; bead flow cytometry, Alexa488-MEK5 binding to MEKK2 WT; actives lie on both sides; binding response (% of control), % at 10 µM; 1.1% of 290,000 active; in the data active = binding response below about 67% or above about 130%
# ABCG2 block = blocks JC-1 efflux by human ABCG2 transporter. Q9UNQ0. IgMXP3 cells, flow cytometry. inhibition, % at 6.6 µM. 0.1% of 190,000 active;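 active = inhibition above 80%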;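 note: 0% = DMSO and 100% = nicardipine control wells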
# Target sequence (Q9UNQ0 whole entry, looked up): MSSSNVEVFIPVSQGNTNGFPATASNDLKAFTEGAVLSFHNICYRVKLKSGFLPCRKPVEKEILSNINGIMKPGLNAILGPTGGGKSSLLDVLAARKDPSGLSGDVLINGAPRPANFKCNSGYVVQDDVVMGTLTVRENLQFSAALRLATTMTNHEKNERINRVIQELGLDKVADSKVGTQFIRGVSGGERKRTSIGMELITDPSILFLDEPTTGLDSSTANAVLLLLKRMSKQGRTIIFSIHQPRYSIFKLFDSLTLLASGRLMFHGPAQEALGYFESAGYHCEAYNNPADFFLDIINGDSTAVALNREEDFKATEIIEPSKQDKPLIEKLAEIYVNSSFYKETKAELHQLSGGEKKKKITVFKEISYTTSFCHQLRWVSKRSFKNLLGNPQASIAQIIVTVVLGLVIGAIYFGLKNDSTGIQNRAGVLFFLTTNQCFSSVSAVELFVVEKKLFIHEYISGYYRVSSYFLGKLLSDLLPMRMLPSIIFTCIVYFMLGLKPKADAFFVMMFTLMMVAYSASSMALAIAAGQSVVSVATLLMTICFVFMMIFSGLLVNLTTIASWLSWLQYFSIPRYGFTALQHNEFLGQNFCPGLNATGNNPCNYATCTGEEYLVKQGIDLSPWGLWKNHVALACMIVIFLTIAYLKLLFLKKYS
#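 Test system: ABCG2 IgMXP3 and barcoded ABCB1 CCRF-Adr cell mix; Schedule: cells with compound and JC-1, 10 min at 25 °C, rotating, no wash; Technique: flow cytometry of retained JC-1 fluorescence; Measure: % inhibition of efflux relative to nicardipine and DMSO; Controls: nicardipine high and DMSO low controls.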
# MEKK2wt confirm = raises or lowers MEK5 binding to wildtype human MEKK2, retest | shares compounds with MEKK3 PB1 HTS | bead flow cytometry, Alexa488-MEK5 binding to MEKK2 WT; actives lie on both sides | 2.4% of 5,900 active | binding response (% of control), % at 10 µM; in the data active = binding response below about 16% or above about 210%; inactive = in between
# MEKK2mut-MEK5 = signal of MEK5 binding to mutant human MEKK2, retest; 2% of 5,900 active; shares compounds with MEKK3 PB1 HTS; percent response, % at 10 µM; bead flow cytometry, Alexa488-MEK5 binding to MEKK2 mutant; in the data active = percent response mostly above about 71%, no sharp cut-off; inactive = mostly below about 38%;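 note: higher means compound restores mutant binding toward wildtype level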
# MEKK3-MEK5 inh = confirmation of inhibitors of MEK5 binding to human MEKK3; 1.8% of 5,900 active; shares compounds with MEKK3 PB1 HTS; AID 1894; bead flow cytometry, Alexa488-MEK5 binding to MEKK3; active compounds read low; binding response (% of control), % at 10 µM;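 active = binding response below 72% of control, or above a set upper limit, though filed actives all read lower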;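 note: 100% = DMSO only wells and 0% = binding blocked by excess unlabeled MEK5; lower values mean stronger disruption of MEK5 binding to MEKK3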
# Starred values were filed as active, the others as inactive; nt = no result shown; [ ] = remark or other dose. Sampled rows, rich in hits. Any-hit rate of the full collection: about 2.5%.
SMILES,MEKK2mut PB1 HTS,ABCB1 block,MEKK3 PB1 HTS,Efflux pump mplx,MEKK2wt PB1 HTS,ABCG2 block,MEKK2wt confirm,MEKK2mut-MEK5,MEKK3-MEK5 inh
O=C(NCCCN1CCc2ccccc2C1)C1CCN(c2nnc(-n3cccc3)s2)CC1,55.0*,1.3,115.0,-0.1,219.0*,4.3,186.0,62.0,113.0
O=C(CCCn1c(=O)[nH]c2ccsc2c1=O)Nc1ccc(F)cc1,1.0,0.3,54.0*[inhibitor],-0.1,68.0,2.0,97.0,3.0,98.0
Cc1cccc(NC(=O)c2cc(Cl)ccc2[N+](=O)[O-])c1,1.0,2.3,147.0*,0.2,111.0,30.1,116.0,3.0,103.0
C#CCOCCOCCOCCNc1nc(N2CCN(C(=O)[C@H]([C@@H](C)CC)n3cc([C@@H](N)Cc4ccc(O)cc4)nn3)CC2)nc(N2CCN(C(=O)[C@H](CCCCN)n3cc([C@@H](N)C(C)CC)nn3)CC2)n1 (stereo partly drawn),48.0,-0.2,117.0,0.2,176.0*,-0.9,137.0,17.0,103.0
O=C(CSc1ccc2ccccc2c1)NC1CCCc2ccccc21 (stereo not drawn),1.0,0.5,130.0*,-0.2,107.0,7.4,100.0,1.0,102.0
CCN(CC(=O)Nc1c(F)cccc1F)C(=O)c1cccnc1Sc1ccccc1,nt,nt,nt,-0.1,nt,nt,nt,nt,nt
CCOc1ccccc1NC1=C(Cl)C(=O)N(c2ccccc2)C1=O,-1.0,1.7,98.0,-0.1,100.0,31.1,nt,nt,nt
CN1CCC2(CC1)N=C(c1ccc(F)cc1)C(=S)N2C(=O)c1ccc(C(C)(C)C)cc1,44.0,0.3,101.0,-1.9,147.0*,3.9,115.0,2.0,99.0
COCCCNC(=O)c1ccc2nc(Cc3ccc(OC)cc3)oc2c1,-15.0,nt,38.0*[inhibitor],0.1,16.0*[inhibitor],nt,104.0,2.0,104.0
O=C(O)CCCC(=O)N1N=C(c2ccccc2)CC1c1ccc2nccnc2c1 (stereo not drawn),2.0,1.3,136.0*,-0.2,106.0,14.5,99.0,2.0,99.0
Cc1ccc(-n2c(SCC(=O)N3CC(=O)Nc4ccccc43)nc3ccccc3c2=O)cc1,-2.0,4.3,98.0,-0.4,101.0,-8.8,nt,nt,nt
COc1ccc(NC(=O)CN(C)S(=O)(=O)c2ccc3c(c2)CC(C)N3C(C)=O)cc1OC (stereo not drawn),-3.0,nt,101.0,0.0,98.0,nt,nt,nt,nt
Cn1c(N)c(C(=O)COC(=O)c2ncc(Cl)c(Cl)c2Cl)c(=O)n(C)c1=O,-6.0,0.7,100.0,0.0,98.0,6.5,nt,nt,nt
O=C(NCCCN1CCC(Cc2ccccc2)CC1)c1ccc2nc(N3CCOCC3)sc2c1,9.0,nt,104.0,-0.2,144.0*,nt,147.0,17.0,101.0
Fc1ccc(CSc2nnc3ccc(-c4ccncc4)nn23)cc1,190.0*,3.6,127.0,0.0,115.0,55.5,97.0,-2.0,101.0
CCCCOCCCNC(=O)c1ccc2c(c1)OCO2,4.0,0.1,105.0,0.0,110.0,0.5,nt,nt,nt
COc1ccc(Cl)cc1NC(=O)CN(C)C(=O)c1ccc(-n2cncn2)cc1,nt,nt,nt,-0.2,nt,nt,nt,nt,nt
COc1ccc(/C=C2\N=C(C)N(c3ccc4ccccc4c3)C2=O)cc1OC,2.0,0.4,208.0*,0.0,102.0,-2.5,96.0,-4.0,101.0
CCCCC1(Cc2cccc([N+](=O)[O-])c2)C(=O)N(c2ccccc2)N(c2ccccc2)C1=O,-1.0,0.8,94.0,0.1,90.0,2.2,nt,nt,nt
OCCN(CCO)CC(O)COc1ccc(Br)cc1 (stereo not drawn),3.0,nt,94.0,-0.1,97.0,nt,nt,nt,nt
Cc1[nH]c2c(ccc3cccnc32)c1C,-3.0,nt,91.0,0.1,89.0,nt,nt,nt,nt
COc1ccc(Oc2ccc(C(F)(F)F)cc2NC(=O)c2ccc(F)cc2)cc1,28.0,nt,133.0*,0.3,122.0,nt,102.0,-8.0,97.0
CCOC(=O)c1cc(C#N)c(SCC(=O)c2cc(C#N)c(SC)nc2C)[nH]c1=O,-14.0,-0.2,74.0*[inhibitor],-0.1,80.0,-0.3,102.0,-4.0,101.0
COc1ccc(Cn2cc3c(-c4ccc(F)cc4)nnc-3c3cc(OC)c(OC)cc32)cc1,57.0*,0.2,118.0,-0.2,188.0*,4.7,208.0*,81.0*,109.0
Cc1cccc(C(=O)OCN2C(=O)c3ccccc3C2=O)c1[N+](=O)[O-],14.0,nt,106.0,-0.4,107.0,nt,nt,nt,nt
SMILES,MEKK2mut PB1 HTS,ABCB1 block,MEKK3 PB1 HTS,Efflux pump mplx,MEKK2wt PB1 HTS,ABCG2 block,MEKK2wt confirm,MEKK2mut-MEK5,MEKK3-MEK5 inh
COc1ccc(OC)c(NS(=O)(=O)Cc2ccccc2)c1,nt,0.2,nt,0.3,nt,0.8,nt,nt,nt
C#CCOCCOCCOCCNc1nc(N2CCN(C(=O)[C@H]([C@@H](C)CC)n3cc([C@@H](N)CO)nn3)CC2)nc(N2CCN(C(=O)[C@H](Cc3ccc(O)cc3)n3cc([C@@H](N)C(C)CC)nn3)CC2)n1 (stereo partly drawn),11.0,0.3,106.0,nt,111.0,0.3,nt,nt,nt
CCN(CC)CCCN(C(=O)c1ccc(Br)cc1)c1nc(-c2ccc(OC)cc2)cs1,24.0*,nt,100.0,0.1,176.0*,nt,152.0,21.0,78.0
COc1ccc(C(=O)Cn2nnc(-c3ccccc3F)n2)cc1,-2.0,0.5,95.0,0.0,94.0,1.7,nt,nt,nt
COc1ccc(N2C(=O)C(CC(N)=O)N(NC(=O)CCc3ccccc3)C2=O)cc1 (stereo not drawn),-3.0,-0.2,96.0,-0.3,101.0,-0.4,nt,nt,nt
Cc1ccc(C)c(NC(=O)CN(C)C(=O)c2cc(C3CC3)nn2-c2ccccc2)c1,nt,nt,nt,-0.5,nt,nt,nt,nt,nt
O=C(Nc1ccc(Cl)cn1)c1ccc(COc2ccccc2Br)o1,-18.0,0.5,49.0*[inhibitor],0.0,50.0,25.3,107.0,14.0,110.0
CCC1C(=O)N=C(SCC(=O)Nc2ccccc2)NC1=O (stereo not drawn),3.0,0.6,110.0,0.1,104.0,0.6,nt,nt,nt
O=C(/N=C1/c2ccccc2CN1c1ccccc1)Nc1ccccc1,1.0,-0.4,138.0*,0.2,109.0,-1.3,102.0,4.0,103.0
CCCN1CCC(=NNC(=O)CSc2cc(C)c(Br)cc2C)CC1,1.0,0.5,136.0*,-13.7,111.0,3.9,115.0,7.0,104.0
CC(=O)NS(=O)(=O)c1ccc(NC(=O)C(C)NS(=O)(=O)/C=C/c2ccccc2)cc1 (stereo not drawn),nt,nt,nt,-0.2,nt,nt,nt,nt,nt
COC(=O)c1ccc(C)c(-n2c(C)cc(C=O)c2C)c1,0.0,0.6,150.0*,0.1,112.0,6.1,97.0,1.0,95.0
CN1CCc2c(sc3c2c(=O)n(-c2ccc(Cl)cc2)c2nncn32)C1,4.0,-0.1,122.0*,0.0,114.0,0.5,95.0,-4.0,98.0
O=C1C/C(=C\c2c(F)cccc2Cl)N2CCC1CC2,-2.0,0.8,99.0,0.0,101.0,2.0,nt,nt,nt
CCOc1ccc(NC(=O)CC2C(=O)N(c3ccccc3)C(=S)N2Cc2ccccn2)cc1 (stereo not drawn),-18.0,0.8,1.0*[inhibitor],-0.2,1.0*[inhibitor],3.5,107.0,3.0,101.0
CCCCn1[nH]c(-c2ccccc2)cc1=O,-2.0,-1.1,101.0,-0.1,96.0,-6.7,nt,nt,nt

# Screens (PubChem)
